Screens (PubChem BioAssay)
PGC1a acetyl inh: inhibitors of PGC1a acetylation signal, primary screen, cell-based, U2OS, AlphaScreen, inhibitor mode; inhibition, % at 15.6 µM; AlphaScreen anti-acetyl-lysine; with virally co-expressed GCN5 acetyltransferase; AID 651687, 2012; 350,000 compounds, 0.17% hits;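 active = every replicate shows inhibition of at least 40%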
C2C12 statin: suppressors of statin myotoxicity in C2C12 myotubes, primary screen, cell-based, single point, plate reader. C2C12 myotubes + simvastatin, ATP luminescence, 48 h; scaled: DMSO 0, geranylgeraniol control 100. rescue of ATP level, % at 7.49 µM. 330,000 compounds, 0.78% hits;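 active = mean ATP rescue above about 67%, or every replicate alone reaching that limit, limit read from the data, passing the limit was not always enough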;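 note: myotubes were challenged with 10 µM simvastatin during compound exposure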
Cneo AK release: Cryptococcus neoformans cell lysis inducers, primary screen, AK release luminescence, single concentration; C. neoformans lysis, adenylate kinase release luminescence, 4 h; normalised: neutral wells 0, clomiphene wells 100; lysis activity, % at 15 µM; 360,000 compounds, 0.2% hits; AID 651654, 2012;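 active = mean lysis activity across replicates of at least 80%, whatever share of replicates individually reach that level; inactive = mean lysis activity below 80%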
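Material: C. neoformans cells; Schedule: 4 h static compound exposure, 37 °C, read 1 h post-reagent; Measured by: adenylate kinase release luminescence; Read-out: signal increase indicating cell lysis; Controls: Clomiphene as positive lysis control.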
Ecoli rRNA inh: reduced GFP signal of wild-type E. coli, primary screen, bacterial rRNA inhibitor project, GFP/RFP fluorescence, OD600, single point. E. coli WT GFP vs humanized-ribosome RFP mutants, 24 h; active compounds read low; DMSO median 0, no signal -100. GFP signal change (wild-type ribosome), % (test concentration not listed). 350,000 compounds, 1.6% hits;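 active = significant combined selectivity score with lowered wild-type GFP, culture density cut under 30%, mutant RFP and density less affected; inactive = any of these conditions unmet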
SIRT5 inh: SIRT5 desuccinylase inhibitors, primary screen, biochemical, fluorescence imaging, single point, set 5. 330,000 compounds, 1.1% hits. inhibition, % at 15 µM. NAD-dependent protein deacylase sirtuin-5, mitochondrial (Homo sapiens), Q9NXA8. AID 652115, 2013. Purified SirT5, succinyl-peptide AMC, trypsin-coupled fluorescence; in the data active = inhibition above about 15%
Target sequence (Q9NXA8 whole entry, looked up): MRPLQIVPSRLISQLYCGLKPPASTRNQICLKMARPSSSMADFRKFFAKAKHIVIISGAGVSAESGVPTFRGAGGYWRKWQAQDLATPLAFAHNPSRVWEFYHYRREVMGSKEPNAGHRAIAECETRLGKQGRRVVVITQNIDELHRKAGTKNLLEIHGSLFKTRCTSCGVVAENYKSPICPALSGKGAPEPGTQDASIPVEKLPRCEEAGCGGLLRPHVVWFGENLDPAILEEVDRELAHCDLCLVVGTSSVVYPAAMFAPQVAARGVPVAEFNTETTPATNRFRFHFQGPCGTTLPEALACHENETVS
S100A4 inh HTS: inhibitors of S100A4-myosin IIA peptide binding, primary screen, biochemical, fluorescence polarization, TAMRA-MyoIIA peptide; Protein S100-A4 (Homo sapiens), P26447; inhibition, % at 10.7 µM; 360,000 compounds, 0.14% hits; AID 652163, 2013;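 active = mean inhibition of at least 70% across replicates, with every replicate also reaching that level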
Target sequence (P26447 whole entry, looked up): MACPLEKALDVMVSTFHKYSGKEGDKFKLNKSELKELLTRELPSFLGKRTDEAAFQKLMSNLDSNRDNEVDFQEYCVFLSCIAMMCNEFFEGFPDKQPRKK
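System – human S100A4 monomer protein, biochemical binding assay · Buffer or medium – Calcium-containing HEPES buffer, pH 7.2 · Timing – 5 min between mix addition and reading · Also added – TAMRA-labelled myosin IIA heavy-chain peptide probe, 5 nM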
Large screens that a line does not name were inactive. Most compounds without a hit are left out; they make up all but 3% or so of the library.

C[C@@H]1CCCCO[C@@H](CN(C)C(=O)Nc2ccc(F)cc2)[C@@H](C)CN([C@@H](C)CO)C(=O)c2cc(NC(=O)NC3CCCCC3)ccc2O1	none (no result: PGC1a acetyl inh, C2C12 statin, Cneo AK release, SIRT5 inh, S100A4 inh HTS)
Nc1nc(Nc2ccccc2)nc(NCc2ccccc2)c1[N+](=O)[O-]	Ecoli rRNA inh -15 (no result: PGC1a acetyl inh, Cneo AK release)
CCCCN1C(=O)NC(NC(C)=O)(C(F)(F)F)C1=O (stereo not drawn)	C2C12 statin 105.4 (no result: Ecoli rRNA inh, SIRT5 inh, S100A4 inh HTS)
O=C(Nc1ccccc1)N1CCCCN2[C@H](C1)[C@H](c1ccc(C#CC3CC3)cc1)[C@@H]2CO	Cneo AK release 108.2 (no result: C2C12 statin)
Cc1ccc(S(=O)(=O)N(C)C[C@H]2Oc3ncc(-c4ccncc4)cc3C(=O)N([C@@H](C)CO)C[C@H]2C)cc1	none
C[C@@H]1CN([C@H](C)CO)C(=O)Cc2cc(NC(=O)CCN3CCOCC3)ccc2O[C@@H]1CN(C)C(=O)Nc1ccc2c(c1)OCO2	none
C[C@@H]1CN([C@H](C)CO)C(=O)c2cc(NC(=O)CCCCCC(=O)Nc3ccccc3N)ccc2O[C@@H](C)CCCCO[C@@H]1CN(C)C(=O)C1CCCCC1	none (no result: C2C12 statin)
CCNS(=O)(=O)c1ccc(CCC(=O)N2CCOCC2)cc1	none
Cn1cnc(C(=O)NCc2ccccc2)c1C(=O)NCc1ccccc1	Ecoli rRNA inh -32 (no result: SIRT5 inh)
CCCNC(=O)N1C[C@@H](O)COC[C@@H]2O[C@H](CC(=O)N3CCC(Cc4ccccc4)CC3)CC[C@H]21	SIRT5 inh 22.8
CC(C)NC(=O)Nc1ccc2c(c1)C(=O)N([C@@H](C)CO)C[C@@H](C)[C@@H](CN(C)C(=O)CCC(F)(F)F)OCCCC[C@H](C)O2	S100A4 inh HTS inconclusive (no result: C2C12 statin)
C[C@@H]1CN([C@H](C)CO)C(=O)c2cc(-c3cccnc3)cnc2O[C@H]1CN(C)C(=O)Nc1ccc2c(c1)OCO2	none
CCNC(=O)C[C@H]1CC[C@H]2[C@@H](COC[C@@H](O)CN2C(=O)Nc2ccc(C(F)(F)F)cc2)O1	SIRT5 inh 64.3
CCC(=O)N1[C@H](CO)[C@H](c2ccc(-c3ccccc3OC)cc2)[C@@H]1CNC(C)=O	none (no result: C2C12 statin, Cneo AK release)
O=C(O)c1cccc(NC(=O)c2ccc(COc3ccc(Cl)cc3)cc2)c1	none (no result: PGC1a acetyl inh)
COCCn1nnnc1C(c1ccc(C)cc1)N1CCN(Cc2ccc3c(c2)OCO3)CC1 (stereo not drawn)	C2C12 statin 92.7 (no result: Ecoli rRNA inh, SIRT5 inh, S100A4 inh HTS)
CC1=NN(C(=O)c2ccc(Cn3cc([N+](=O)[O-])cn3)cc2)C(O)(C(F)(F)F)C1 (stereo not drawn)	SIRT5 inh 18 (no result: PGC1a acetyl inh, C2C12 statin, Cneo AK release, Ecoli rRNA inh)
CC(C)NC(=O)N(C)C[C@H]1OCc2ccccc2-c2c(n(C)c3ccccc23)C(=O)N([C@H](C)CO)C[C@H]1C	none
C/C=C/c1ccc2c(c1)O[C@H](CN(C)C(=O)CN(C)C)[C@@H](C)CN([C@H](C)CO)S2(=O)=O	none
C[C@@H]1CN([C@@H](C)CO)S(=O)(=O)c2ccc(C#CC3CC3)cc2O[C@H]1CN(C)C(=O)CC1CC1	none
O=C(C[C@@H]1CC[C@@H](NC(=O)Nc2cccc(F)c2)[C@H](CO)O1)NCC1CC1	SIRT5 inh 22
C[C@@H]1CN([C@H](C)CO)C(=O)c2cc(Br)cnc2O[C@@H]1CN(C)C(=O)C1CCCCC1	none
C[C@H](CO)N1C[C@H](C)[C@@H](CN(C)S(C)(=O)=O)Oc2ccc(NS(C)(=O)=O)cc2C1=O	none
O=C(Nc1ccccc1)N1CCCCN2[C@@H](CO)[C@@H](c3ccc(C#CC4CC4)cc3)[C@@H]2C1	none (no result: C2C12 statin)
Cc1nc(N2CCCCC2)c(C#N)c(C)c1[N+](=O)[O-]	Ecoli rRNA inh -33 (no result: PGC1a acetyl inh, C2C12 statin, Cneo AK release)
N=C1SCC(=O)N1c1ncc(Cc2ccc(F)cc2)s1	Ecoli rRNA inh -47.5
CCn1cc(CCC(=O)NC(C)c2ccccc2)c2ccccc21 (stereo not drawn)	none (no result: PGC1a acetyl inh)
Cc1ccc(-n2ncc3c(=O)n(CC(=O)NCC4CCCO4)cnc32)cc1 (stereo not drawn)	none (no result: Ecoli rRNA inh, SIRT5 inh, S100A4 inh HTS)
COc1ccc(NC(=O)N(C)C[C@@H]2Oc3ccc(NC(=O)CCCCCC(=O)Nc4ccccc4N)cc3CC(=O)N([C@@H](C)CO)C[C@@H]2C)cc1	none (no result: SIRT5 inh)
CC(C)Cc1nnc(NC(=O)CCC(=O)N2CCN(c3ccc([N+](=O)[O-])cc3)CC2)s1	none
Cc1ccccc1NC(=O)Nc1ccc2c(c1)C(=O)N(C)[C@@H]1CC[C@H](CC(=O)O)O[C@H]1CO2	none (no result: SIRT5 inh, S100A4 inh HTS)
O=C(Nc1ccnn1C1CCN(C(=O)c2ccc(C(F)(F)F)cc2)CC1)C1CC1	SIRT5 inh 23
Cc1cc2cc(CNC(=O)Nc3ccc(Cl)c(Cl)c3)ccc2n1C	S100A4 inh HTS 80 (no result: PGC1a acetyl inh)
CCCNC(=O)Nc1ccc2c(c1)OC[C@@H](C)N(C(=O)C1CC1)C[C@@H](C)[C@@H](OC)CN(C)C2=O	none
O=C(CNc1ccc(Br)cc1)c1ccc(O)cc1	Ecoli rRNA inh -45.0, SIRT5 inh 17.4 (no result: C2C12 statin, Cneo AK release)
O=C(CCc1ccccc1Cl)NC1CCCN(c2ccc(C(F)(F)F)cn2)C1 (stereo not drawn)	S100A4 inh HTS 179
Cc1cccc(Oc2nc3c(c(=O)n(C)c(=O)n3C)n2C)c1	none
Cc1ccc(S(=O)(=O)N(C)C[C@H]2Oc3c(NC(=O)Nc4ccccc4)cccc3C(=O)N([C@H](C)CO)C[C@H]2C)cc1	C2C12 statin 117
C[C@@H](NC(=O)C[C@H]1C=C[C@H](NC(=O)CN2CCOCC2)[C@H](CO)O1)c1ccccc1	none
C[C@@H]1CN([C@H](C)CO)S(=O)(=O)c2ccc(-c3ccccc3)cc2O[C@H]1CN(C)C(=O)C1CCCCC1	Cneo AK release 105.0
C[C@@H]1CCCCO[C@H](CN(C)S(=O)(=O)c2ccc(F)cc2)[C@H](C)CN([C@@H](C)CO)C(=O)c2cc(NS(=O)(=O)c3ccc(Cl)cc3)ccc2O1	none (no result: C2C12 statin)
C=CCNC(=O)[C@@H]1[C@H]2C(=O)O[C@H](c3ccccc3)[C@H](c3ccccc3)N2[C@H](c2ccc(OCCO)cc2)[C@@]12C(=O)Nc1ccc(C#CCNC(N)=O)cc12	none (no result: C2C12 statin, Ecoli rRNA inh)
CC1(C(=O)OCC(=O)Nc2nc(-c3ccc(F)c(F)c3)cs2)CC1(Cl)Cl (stereo not drawn)	Ecoli rRNA inh -27.5, S100A4 inh HTS inconclusive (no result: PGC1a acetyl inh, C2C12 statin)
COc1ccc(S(=O)(=O)N(C)C[C@@H]2Oc3cc(C#CC4CCCC4)ccc3S(=O)(=O)N([C@H](C)CO)C[C@H]2C)cc1	SIRT5 inh 19
O=C(Cc1ccc(F)cc1)Nc1nc(-c2ccc(F)c(F)c2)cs1	SIRT5 inh 16.4 (no result: PGC1a acetyl inh)
CO[C@H]1CN(C)C(=O)c2ccc(NC(=O)Nc3ccccc3)cc2OC[C@H](C)N(C(C)=O)C[C@H]1C	none (no result: PGC1a acetyl inh)
COc1ccc(NC(=O)Nc2cccc3c2O[C@@H](CN(C)Cc2ccc(Oc4ccccc4)cc2)[C@H](C)CN([C@@H](C)CO)C3=O)cc1	SIRT5 inh 16.3
CCN1CCN(CCNC(=O)c2cc(Cl)c(NC(=O)C3=C(C)OCCS3)cc2OC)CC1	S100A4 inh HTS 126
CCOc1cc(NC(=O)C2CC2)c(OCC)cc1NC(=O)c1ccccn1	C2C12 statin 121 (no result: Ecoli rRNA inh, SIRT5 inh, S100A4 inh HTS)
